Tested on: monocyte-depleted PBMCs
Assay: IL-1β secretion assay
Format: cell-based, human
Conditions: MD-PBMCs
Summary of the method: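 NK cells, MD-PBMCs, PBMCs or granulocytes (1.5 million/mL) or PBMC+granulocytes (0.75 million/mL each), per donor, exposed 24 h, 48 h or 6 days to 0.05–5 μM test compound diluted from DMSO stock, with DMSO controls. Supernatants kept at −70 °C. IL-1β by sandwich ELISA: HRP detection antibody, acid-stopped substrate, A450 against standards. Detection limit 3 pg/mL; triplicates; ANOVA then t test versus control, p<0.05.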

Q: What does the source list for `CCC[CH2][Sn][CH2]CCC` [DBT, Dibutyltin]?
A: average of the maximum fold increase in IL-β secretion (24 h, across donors): 2.0 fold; Interleukin 1 beta secreted (donor F142, 24 h, 0.05 μM DBT): 11284 ± 763 pg/mL; fold increase in IL-1β secretion (donor F142, 24 h, 0.05 μM DBT): 1.5 fold; fold increase in IL-1β secretion (donor F142, 24 h, 50 nM DBT): 1.5 fold; Interleukin 1 beta secreted (donor F142, 24 h, 0.1 μM DBT): 12495 ± 3130 pg/mL; fold increase in IL-1β secretion (donor F142, 24 h, 100 nM DBT): 1.6 fold; Interleukin 1 beta secreted (donor F142, 24 h, 0.25 μM DBT): 4456 ± 561 pg/mL; Interleukin 1 beta secreted (donor F142, 24 h, 0.5 μM DBT): 2637 ± 1438 pg/mL; Interleukin 1 beta secreted (donor F142, 24 h, 1 μM DBT): 77 ± 24 pg/mL; Interleukin 1 beta secreted (donor F142, 48 h, 0.05 μM DBT): 14932 ± 420 pg/mL; Interleukin 1 beta secreted (donor F142, 48 h, 0.1 μM DBT): 15275 ± 650 pg/mL; Interleukin 1 beta secreted (donor F142, 48 h, 0.25 μM DBT): 6455 ± 123 pg/mL; Interleukin 1 beta secreted (donor F142, 48 h, 0.5 μM DBT): 2604 ± 133 pg/mL; Interleukin 1 beta secreted (donor F142, 48 h, 1 μM DBT): 851 ± 54 pg/mL; Interleukin 1 beta secreted (donor F142, 48 h, 2.5 μM DBT): 6 ± 27 pg/mL; Interleukin 1 beta secreted (donor F142, 6 day, 0.05 μM DBT): 2303 ± 313 pg/mL; Interleukin 1 beta secreted (donor F142, 6 day, 0.1 μM DBT): 1606 ± 808 pg/mL; Interleukin 1 beta secreted (donor F142, 6 day, 0.25 μM DBT): 560 ± 127 pg/mL; Interleukin 1 beta secreted (donor F142, 6 day, 0.5 μM DBT): 270 ± 197 pg/mL; Interleukin 1 beta secreted (donor F142, 6 day, 1 μM DBT): 90 ± 100 pg/mL; Interleukin 1 beta secreted (donor F145, 24 h, 0.05 μM DBT): 3333 ± 164 pg/mL; fold increase in IL-1β secretion (donor F145, 24 h, 50 nM DBT): 1.5 fold; Interleukin 1 beta secreted (donor F145, 24 h, 0.1 μM DBT): 2390 ± 497 pg/mL; fold increase in IL-1β secretion (donor F145, 24 h, 100 nM DBT): no increase; Interleukin 1 beta secreted (donor F145, 24 h, 0.25 μM DBT): 700 ± 8 pg/mL; Interleukin 1 beta secreted (donor F145, 24 h, 0.5 μM DBT): 47 ± 59 pg/mL; Interleukin 1 beta secreted (donor F145, 48 h, 0.05 μM DBT): 780 ± 323 pg/mL; Interleukin 1 beta secreted (donor F145, 48 h, 0.1 μM DBT): 2232 ± 1035 pg/mL; Interleukin 1 beta secreted (donor F145, 48 h, 0.25 μM DBT): 337 ± 347 pg/mL; Interleukin 1 beta secreted (donor F145, 6 day, 0.05 μM DBT): 983 ± 248 pg/mL; Interleukin 1 beta secreted (donor F145, 6 day, 0.1 μM DBT): 987 ± 577 pg/mL; Interleukin 1 beta secreted (donor F145, 6 day, 0.25 μM DBT): 535 ± 16 pg/mL; Interleukin 1 beta secreted (donor F145, 6 day, 0.5 μM DBT): 147 ± 55 pg/mL; Interleukin 1 beta secreted (donor F152, 24 h, 0.05 μM DBT): 721 ± 36 pg/mL; Interleukin 1 beta secreted (donor F152, 24 h, 0.1 μM DBT): 516 ± 26 pg/mL; Interleukin 1 beta secreted (donor F152, 24 h, 0.25 μM DBT): 406 ± 29 pg/mL; Interleukin 1 beta secreted (donor F152, 24 h, 0.5 μM DBT): 340 ± 57 pg/mL; Interleukin 1 beta secreted (donor F152, 24 h, 1 μM DBT): 224 ± 9 pg/mL; Interleukin 1 beta secreted (donor F152, 24 h, 2.5 μM DBT): 83 ± 22 pg/mL; Interleukin 1 beta secreted (donor F152, 24 h, 5 μM DBT): 19 ± 12 pg/mL; Interleukin 1 beta secreted (donor F152, 48 h, 0.05 μM DBT): 563 ± 54 pg/mL; Interleukin 1 beta secreted (donor F152, 48 h, 0.1 μM DBT): 495 ± 72 pg/mL; Interleukin 1 beta secreted (donor F152, 48 h, 0.25 μM DBT): 607 ± 71 pg/mL; Interleukin 1 beta secreted (donor F152, 48 h, 0.5 μM DBT): 703 ± 34 pg/mL; Interleukin 1 beta secreted (donor F152, 48 h, 1 μM DBT): 296 ± 56 pg/mL; Interleukin 1 beta secreted (donor F152, 48 h, 2.5 μM DBT): 35 ± 38 pg/mL; Interleukin 1 beta secreted (donor F152, 48 h, 5 μM DBT): 86 ± 37 pg/mL; Interleukin 1 beta secreted (donor F152, 6 day, 0.05 μM DBT): 81 ± 21 pg/mL; Interleukin 1 beta secreted (donor F152, 6 day, 0.1 μM DBT): 71 ± 6 pg/mL; Interleukin 1 beta secreted (donor F152, 6 day, 0.25 μM DBT): 118 ± 11 pg/mL; Interleukin 1 beta secreted (donor F152, 6 day, 0.5 μM DBT): 161 ± 62 pg/mL; Interleukin 1 beta secreted (donor F152, 6 day, 1 μM DBT): 41 ± 7 pg/mL; Interleukin 1 beta secreted (donor F152, 6 day, 2.5 μM DBT): 20 ± 18 pg/mL; Interleukin 1 beta secreted (donor F152, 6 day, 5 μM DBT): 14 ± 1 pg/mL; Interleukin 1 beta secreted (donor F163, 24 h, 0.05 μM DBT): 613 ± 57 pg/mL; Interleukin 1 beta secreted (donor F163, 24 h, 0.1 μM DBT): 370 ± 13 pg/mL; Interleukin 1 beta secreted (donor F163, 24 h, 0.25 μM DBT): 309 ± 15 pg/mL; Interleukin 1 beta secreted (donor F163, 24 h, 0.5 μM DBT): 310 ± 16 pg/mL; Interleukin 1 beta secreted (donor F163, 24 h, 1 μM DBT): 130 ± 5 pg/mL; Interleukin 1 beta secreted (donor F163, 24 h, 2.5 μM DBT): 70 ± 25 pg/mL; Interleukin 1 beta secreted (donor F163, 24 h, 5 μM DBT): 86 ± 44 pg/mL; Interleukin 1 beta secreted (donor F163, 48 h, 0.05 μM DBT): 607 ± 86 pg/mL; Interleukin 1 beta secreted (donor F163, 48 h, 0.1 μM DBT): 342 ± 34 pg/mL; Interleukin 1 beta secreted (donor F163, 48 h, 0.25 μM DBT): 547 ± 68 pg/mL; Interleukin 1 beta secreted (donor F163, 48 h, 0.5 μM DBT): 677 ± 378 pg/mL; Interleukin 1 beta secreted (donor F163, 48 h, 1 μM DBT): 701 ± 111 pg/mL; Interleukin 1 beta secreted (donor F163, 6 day, 0.05 μM DBT): 715 ± 87 pg/mL; Interleukin 1 beta secreted (donor F163, 6 day, 0.1 μM DBT): 497 ± 75 pg/mL; Interleukin 1 beta secreted (donor F163, 6 day, 0.25 μM DBT): 305 ± 36 pg/mL; Interleukin 1 beta secreted (donor F163, 6 day, 0.5 μM DBT): 664 ± 70 pg/mL; Interleukin 1 beta secreted (donor F163, 6 day, 1 μM DBT): 175 ± 3 pg/mL; Interleukin 1 beta secreted (donor F166, 24 h, 0.05 μM DBT): 6772 ± 386 pg/mL; fold increase in IL-1β secretion (donor F166, 24 h, 0.05 μM DBT): 3.0 fold; Interleukin 1 beta secreted (donor F166, 24 h, 0.1 μM DBT): 5569 ± 527 pg/mL; Interleukin 1 beta secreted (donor F166, 24 h, 0.25 μM DBT): 2788 ± 126 pg/mL; Interleukin 1 beta secreted (donor F166, 24 h, 0.5 μM DBT): 158 ± 43 pg/mL; Interleukin 1 beta secreted (donor F166, 48 h, 0.05 μM DBT): 14662 ± 1044 pg/mL; Interleukin 1 beta secreted (donor F166, 48 h, 0.1 μM DBT): 12941 ± 423 pg/mL; Interleukin 1 beta secreted (donor F166, 48 h, 0.25 μM DBT): 5307 ± 349 pg/mL; Interleukin 1 beta secreted (donor F166, 48 h, 0.5 μM DBT): 924 ± 101 pg/mL; Interleukin 1 beta secreted (donor F166, 48 h, 1 μM DBT): 1075 ± 230 pg/mL

From PMC5114172 (Journal of applied toxicology : JAT, 2016)
